Results taken from ChEMBL document CHEMBL1649392, “Synthesis of substituted 3-amino-N-phenyl-1H-indazole-1-carboxamides endowed with antiproliferative activity” (Eur J Med Chem, 2011).

Key:
Type in all cases: functional
M14 = test: Antiproliferative activity against human M14 cells after 48 hrs by sulforhodamine B assay; conditions: M14, 48 h
In short: (§1)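 NCI 60-cell-line panel covering nine cancer types (leukemia, non-small cell lung, colon, CNS, melanoma, ovarian, renal, prostate, breast). Compounds were first tested at a single dose, then in a five-dose screen (series starting 0.01, 0.1 …) if they met NCI threshold criteria. Reported per line: GI50 (molar concentration inhibiting 50% net growth), TGI (total growth inhibition) and LC50 (50% net cell death).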

KM12 = test: Antiproliferative activity against human KM12 cells after 48 hrs by sulforhodamine B assay; conditions: KM12, 48 h; in short: as §1
NCI/ADR-RES = test: Antiproliferative activity against human NCI/ADR-RES cells after 48 hrs by sulforhodamine B assay; in short: as §1
SF-295 = test: Antiproliferative activity against human SF295 cells after 48 hrs by sulforhodamine B assay; conditions: SF-295, 48 h; in short: as §1
CCRF-CEM = test: Antiproliferative activity against human CCRF-CEM cells after 48 hrs by sulforhodamine B assay; in short: as §1
HT-29 = test: Antiproliferative activity against human HT-29 cells after 48 hrs by sulforhodamine B assay; conditions: HT-29, 48 h; in short: as §1
OVCAR-3 = test: Antiproliferative activity against human OVCAR3 cells after 48 hrs by sulforhodamine B assay; conditions: OVCAR-3, 48 h; in short: as §1
MCF7 = test: Antiproliferative activity against human MCF7 cells after 48 hrs by sulforhodamine B assay; conditions: MCF7, 48 h; in short: as §1
SK-MEL-2 = test: Antiproliferative activity against human SK-MEL-2 cells after 48 hrs by sulforhodamine B assay; conditions: SK-MEL-2, 48 h; in short: as §1
HCT-116 = test: Antiproliferative activity against human HCT116 cells after 48 hrs by sulforhodamine B assay; conditions: HCT-116, 48 h; in short: as §1
UACC-62 = test: Antiproliferative activity against human UACC62 cells after 48 hrs by sulforhodamine B assay; conditions: UACC-62, 48 h
In short: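 NCI 60-cell-line panel screen: single dose 10 µM first, then 5-dose testing (0.01, 0.1, … molar series). For each line, GI50 is the molar concentration giving 50% inhibition of net cell growth, TGI gives total inhibition of net growth, and LC50 gives 50% net cell death. Method follows the NCI DTP protocol.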

ACHN = test: Antiproliferative activity against human ACHN cells after 48 hrs by sulforhodamine B assay; in short: as §1
EKVX = test: Antiproliferative activity against human EKVX cells after 48 hrs by sulforhodamine B assay; in short: as §1
HCT-15 = test: Antiproliferative activity against human HCT15 cells after 48 hrs by sulforhodamine B assay; conditions: HCT-15, 48 h; in short: as §1
MDA-MB-231 = test: Antiproliferative activity against human MDA-MB-231 cells after 48 hrs by sulforhodamine B assay; conditions: MDA-MB-231, 48 h; in short: as §1
NCI-H23 = test: Antiproliferative activity against human NCI-H23 cells after 48 hrs by sulforhodamine B assay; conditions: NCI-H23, 48 h; in short: as §1
LOX IMVI = test: Antiproliferative activity against human LOXIMVI cells after 48 hrs by sulforhodamine B assay; in short: as §1
A498 = test: Antiproliferative activity against human A498 cells after 48 hrs by sulforhodamine B assay; conditions: A498, 48 h; in short: as §1
SN12C = test: Antiproliferative activity against human SN12C cells after 48 hrs by sulforhodamine B assay; in short: as §1
BT-549 = test: Antiproliferative activity against human BT549 cells after 48 hrs by sulforhodamine B assay; conditions: BT-549, 48 h; in short: as §1
OVCAR-4 = test: Antiproliferative activity against human OVCAR4 cells after 48 hrs by sulforhodamine B assay; conditions: OVCAR-4, 48 h; in short: as §1
HOP-92 = test: Antiproliferative activity against human HOP92 cells after 48 hrs by sulforhodamine B assay; conditions: HOP-92, 48 h; in short: as §1
HL-60(TB) = test: Antiproliferative activity against human HL-60(TB) cells after 48 hrs by sulforhodamine B assay; conditions: HL-60, 48 h
In short: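 Tested by the National Cancer Institute in its full tumour cell panel covering nine cancer types, including leukemia. Compounds were first screened at a single dose. Those passing the preset inhibition threshold then went to a 5-dose screen. GI50 is the molar concentration giving 50% inhibition of net cell growth; TGI and LC50 were also derived.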

MDA-MB-435 = test: Antiproliferative activity against human MDA-MB-435 cells after 48 hrs by sulforhodamine B assay; conditions: MDA-MB-435, 48 h; in short: as §1
NCI-H322M = test: Antiproliferative activity against human NCI-H322M cells after 48 hrs by sulforhodamine B assay; in short: as §1
PC-3 = test: Antiproliferative activity against human PC3 cells after 48 hrs by sulforhodamine B assay; conditions: PC-3, 48 h; in short: as §1
SK-MEL-5 = test: Antiproliferative activity against human SK-MEL-5 cells after 48 hrs by sulforhodamine B assay; conditions: SK-MEL-5, 48 h; in short: as §1
[1] = read-out: LC50 (the source's name)

Nc1ccc2c(c1)c(N)nn2C(=O)Nc1ccc(Cc2ccccc2)cc1
GI50 (M14): 4.59 µM | TGI (M14): 17.8 µM | CC50 (M14; [1]): 51.9 µM | GI50 (KM12): 3.34 µM | TGI (KM12): 15.1 µM | CC50 (KM12; [1]): 41.3 µM | GI50 (NCI/ADR-RES): 17.4 µM | TGI (NCI/ADR-RES): 75.1 µM | CC50 (NCI/ADR-RES; [1]): > 100 µM | GI50 (SF-295): 3.96 µM | LC50 (SF-295): 45.4 µM | TGI (SF-295): 15.1 µM | GI50 (CCRF-CEM): 2.07 µM | LC50 (concentration causing 50% net cell death) (CCRF-CEM): > 100 µM | TGI (CCRF-CEM): 18.8 µM | GI50 (HT-29): 4.51 µM | LC50 (concentration giving 50% net cell death) (HT-29): 46 µM | TGI (HT-29): 17.2 µM | GI50 (OVCAR-3): 12.1 µM | TGI (OVCAR-3): 28.3 µM | CC50 (OVCAR-3; [1]): 66.7 µM | GI50 (MCF7): 6.92 µM | TGI (MCF7): 26.5 µM | CC50 (MCF7; [1]): 85.4 µM | GI50 (SK-MEL-2): 26.1 µM | TGI (SK-MEL-2): 48.5 µM | CC50 (SK-MEL-2; [1]): 90.1 µM | GI50 (HCT-116): 6.79 µM | LC50 (concentration causing 50% net cell death) (HCT-116): 50 µM | TGI (HCT-116): 20.8 µM | GI50 (UACC-62): 2.9 µM | TGI (UACC-62): 12.6 µM | CC50 (UACC-62; [1]): 39.3 µM | GI50 (ACHN): 3.37 µM | TGI (ACHN): 13.7 µM | CC50 (ACHN; [1]): 39.6 µM | GI50 (EKVX): 14 µM | TGI (EKVX): 36.7 µM | CC50 (EKVX; [1]): 96.1 µM | GI50 (HCT-15): 2.75 µM | LC50 (concentration causing 50% net cell death) (HCT-15): 50.5 µM | TGI (HCT-15): 14.2 µM | GI50 (MDA-MB-231): 7.74 µM | TGI (MDA-MB-231): 22.7 µM | CC50 (MDA-MB-231; [1]): 54.3 µM | GI50 (NCI-H23): 16.9 µM | TGI (NCI-H23): 39.5 µM | CC50 (NCI-H23; [1]): 92.4 µM | GI50 (LOX IMVI): 3.38 µM | LC50 (concentration causing 50% net cell death) (LOX IMVI): 46.7 µM | TGI (LOX IMVI): 16 µM | GI50 (A498): 14.4 µM | TGI (A498): 28.4 µM | CC50 (A498; [1]): 56.1 µM | GI50 (SN12C): 13.4 µM | TGI (SN12C): 30.9 µM | CC50 (SN12C; [1]): 71.1 µM | GI50 (BT-549): 14.6 µM | TGI (BT-549): 33.5 µM | CC50 (BT-549; [1]): 76.7 µM | GI50 (OVCAR-4): 8.29 µM | TGI (OVCAR-4): 24.1 µM | CC50 (OVCAR-4; [1]): 63.2 µM | GI50 (HOP-92): 10.4 µM | LC50 (HOP-92): 57.4 µM | TGI (HOP-92): 24.4 µM | GI50 (HL-60(TB)): 3.46 µM | TGI (HL-60(TB)): 17.2 µM | CC50 (HL-60(TB); [1]): 72.2 µM | GI50 (MDA-MB-435): 7.36 µM | TGI (MDA-MB-435): 23.8 µM | CC50 (MDA-MB-435; [1]): 65.5 µM | GI50 (NCI-H322M): 13 µM | TGI (NCI-H322M): 27.5 µM | CC50 (NCI-H322M; [1]): 58.3 µM | GI50 (PC-3): 4.33 µM | TGI (PC-3): 24 µM | CC50 (PC-3; [1]): 87 µM | GI50 (SK-MEL-5): 6.52 µM | TGI (SK-MEL-5): 19.8 µM | CC50 (SK-MEL-5; [1]): 46.4 µM
